According to PubChem BioAssay:
Calls of active or inactive are those of the source.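 How the source made its calls, unless noted: active means viability at or below 10% of carrier control in both of two separate runs; inconclusive means viability at or below 10% in only one of the two runs; inactive means the rest.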

Experiments:
[1] = Her2 expression decrease, cell viability multiplex – SKBR3 breast tumor cells, AlphaScreen, ATP viability, primary screen (AID 461;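 active means Her2 level under about 52% in both replicate screens, with viability over 70% of control, limit read from the data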;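 on Her2 level: lower value means less Her2 protein in the cells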;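 on viability: percent of carrier control wells set as 100% viability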); details: SKBR3 Her2 protein level, 18-24 h, measured here: SKBR3 viability, ATP luminescence, at 10 µM
[2] = biological target: Receptor tyrosine-protein kinase erbB-2 (Homo sapiens) (UniProt P04626); experiment: as above; details: 18-24 h, at 10 µM, stronger effect = lower value
Sequence of Receptor tyrosine-protein kinase erbB-2 (Homo sapiens) (P04626 whole entry, looked up): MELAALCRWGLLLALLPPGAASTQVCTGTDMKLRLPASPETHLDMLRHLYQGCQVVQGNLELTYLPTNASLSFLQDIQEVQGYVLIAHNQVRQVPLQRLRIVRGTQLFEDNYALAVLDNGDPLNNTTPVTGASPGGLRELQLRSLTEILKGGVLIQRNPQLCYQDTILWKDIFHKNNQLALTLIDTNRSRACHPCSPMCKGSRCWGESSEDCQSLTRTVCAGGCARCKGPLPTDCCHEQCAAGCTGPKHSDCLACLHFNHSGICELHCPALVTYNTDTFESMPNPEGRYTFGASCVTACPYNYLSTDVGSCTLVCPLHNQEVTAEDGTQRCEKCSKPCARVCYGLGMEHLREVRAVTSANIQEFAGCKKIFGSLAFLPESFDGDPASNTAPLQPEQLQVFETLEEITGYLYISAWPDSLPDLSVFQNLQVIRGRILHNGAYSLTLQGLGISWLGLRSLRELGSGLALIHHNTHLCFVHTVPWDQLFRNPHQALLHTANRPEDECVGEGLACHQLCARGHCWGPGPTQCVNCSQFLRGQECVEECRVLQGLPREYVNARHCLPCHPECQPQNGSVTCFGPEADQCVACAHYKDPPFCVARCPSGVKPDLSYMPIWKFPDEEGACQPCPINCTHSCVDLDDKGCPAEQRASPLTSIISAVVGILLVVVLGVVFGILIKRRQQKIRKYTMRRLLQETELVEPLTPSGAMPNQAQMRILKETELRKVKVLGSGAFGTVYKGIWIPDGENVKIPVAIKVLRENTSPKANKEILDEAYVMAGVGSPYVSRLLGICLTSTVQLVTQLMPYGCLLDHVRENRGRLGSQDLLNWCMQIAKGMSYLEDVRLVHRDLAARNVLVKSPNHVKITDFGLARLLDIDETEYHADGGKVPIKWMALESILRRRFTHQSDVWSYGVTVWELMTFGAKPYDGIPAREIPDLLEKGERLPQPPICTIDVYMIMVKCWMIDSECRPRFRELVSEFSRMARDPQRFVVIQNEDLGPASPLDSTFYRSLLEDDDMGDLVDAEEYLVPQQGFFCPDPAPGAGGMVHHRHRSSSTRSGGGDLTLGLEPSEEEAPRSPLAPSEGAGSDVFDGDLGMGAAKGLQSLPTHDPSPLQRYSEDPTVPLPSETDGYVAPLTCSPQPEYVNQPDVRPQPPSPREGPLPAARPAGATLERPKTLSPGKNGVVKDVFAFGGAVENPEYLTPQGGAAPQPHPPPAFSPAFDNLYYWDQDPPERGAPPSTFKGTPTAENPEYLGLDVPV

[3] = reduced viability of SK-BR-3 breast cancer cells – cell-based, 24 h, human, pilot screen (AID 572); details: SK-BR-3 viability, CellTiter-Glo luminescence, at 10 µM, stronger effect = lower value;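 further: compound exposure lasted between 18 and 24 h rather than exactly 24 h; 100% = carrier-treated control wells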
[4] = HUVEC growth inhibition – cell-based, human, primary screen (AID 575;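 active means viability at or below 30% in both replicate assays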;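 further: 100% = median of untreated cell wells with 0.1% DMSO on each plate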); details: HUVEC proliferation, CellTiter-Glo luminescence, 72 h; at 10 µM; stronger effect = lower value
Outline: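 System: primary human umbilical vein endothelial cells; Quantity: 1250 endothelial cells in each well; Buffer or medium: supplemented EBM, 2% fetal bovine serum; Doses: one dose, 10 µM final, 0.1% DMSO; Incubation: 72 h compound incubation; Technique: ATP-based CellTiter-Glo luminescent read; Evaluation: percent of median DMSO-control luminescence; Controls: vehicle and MePR control wells.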

[5] = H69AR cell proliferation blockers – human, duplicate replicates, primary screen (AID 580;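 active means viability at or under a set limit in both replicates, limit being median viability minus 3 SD, cut at about 48% in these data, passing the limit was not always enough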;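 further: 100% = mean luminescence of untreated wells and 0% = no signal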); details: H69AR lung tumor cells viability, ATP luminescence, 72 h; at 10 µM; stronger effect = lower value
[6] = MRP1 drug-resistance reversers in H69AR cells – cell-based, doxorubicin co-treatment, pilot screen (AID 601;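 active means viability loss from added drug above about 55%, and viability with drug at most 40%, in both replicates, limit read from the data, passing the limit was not always enough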); details: CellTiter-Glo, 72 h, at 10 µM; for differential viability (reversal): stronger effect = higher value
[7] = yeast transport mutant growth inhibition pilot in 384-well plates, post-Golgi transport modulator project (AID 636; in the data active means inhibition above about 31%); details: absorbance 615 nm, about 18 h, stronger effect = higher value
[8] = growth suppression of yeast trafficking mutant, preliminary HTS, modulators of trafficking downstream of Golgi apparatus project, 1536-format plate, OD 615 nm (AID 637; in the data active means inhibition above about 30%); details: yeast transport mutant growth, absorbance 615 nm, 18 h; stronger effect = higher value
[9] = H69AR cells + 2 uM doxorubicin, measured here: viability with 2 uM doxorubicin, stronger effect = lower value
[10] = H69AR cells, compound alone cytotoxicity

| SMILES | viability [1] [%] | Her2 level [2] | viability [3] | viability [4] | viability [5] | differential viability (reversal) ([6]; H69AR cells + 2 uM doxorubicin) | viability [6, 9] [%] | viability [6, 10] [%] | inhibition [7] | inhibition [8] |
| --- | --- | --- | --- | --- | --- | --- | --- | --- | --- | --- |
| c1ccc2c(c1)CNc1ccccc1C2 | 97.5 | 90.5% (inactive) | 97.5% (inactive) | 73.5% (inactive) | 93.1% (inactive) | -4.85% (inactive) | 98 | 93.1 | -3.87% (inactive) | -3.71% (inactive) |
| O=C1CSC(c2cccc(F)c2)N1c1ccccc1F (stereo not given) | 86 | 102% (inactive) | 86% (inactive) | 98.8% (inactive) | 97.5% (inactive) | 9.31% (inactive) | 88.2 | 97.5 | -4.87% (inactive) | 7.38% (inactive) |
| COc1ccc(S(=O)(=O)N(C)CC(=O)N2CCCCC2)cc1Cl | 80 | 106% (inactive) | 80% (inactive) | 96.6% (inactive) | 93.5% (inactive) | 6.07% (inactive) | 87.4 | 93.5 | -5.41% (inactive) | 1.8% (inactive) |
| Cc1ccc(N2CC(C)Cn3c2nc2c3c(=O)n(CC(=O)OCc3ccccc3)c(=O)n2C)cc1C (stereo not given) | 86.5 | 99.5% (inactive) | 86.5% (inactive) | 74.8% (inactive) | 93.8% (inactive) | 26.6% (inactive) | 67.2 | 93.8 | -4.32% (inactive) | 1.97% (inactive) |
| COc1cc(C(=O)Nc2ccc3c(c2)C(=O)N(CCC(=O)O)C3=O)cc(OC)c1OC | 97.5 | 83% (inactive) | 97.5% (inactive) | 98% (inactive) | 106% (inactive) | 5.66% (inactive) | 100 | 106 | -3.42% (inactive) | -2.86% (inactive) |
| CCOC(=O)N1CCN(C(=O)c2n[nH]c(=O)c3ccccc23)CC1 | 85 | 101% (inactive) | 85% (inactive) | 95.1% (inactive) | 91.6% (inactive) | 1.86% (inactive) | 89.8 | 91.6 | -1.6% (inactive) | 19% (inactive) |
| Cc1cc(OCC(=O)Nc2ccc3oc(-c4ccncc4)nc3c2)ccc1Cl | 92.5 | 121% (inactive) | 92.5% (inactive) | 68% (inactive) | 60.1% (inactive) | 1.31% (inactive) | 58.7 | 60.1 | 3.95% (inactive) | 8.85% (inactive) |
| CCc1nn2c(N3CCOCC3)cc(C)nc2c1-c1ccc(F)cc1 | 92 | 84% (inactive) | 92% (inactive) | 86.2% (inactive) | 93.4% (inactive) | 31.5% (inactive) | 62 | 93.4 | -6.16% (inactive) | 1.75% (inactive) |
| COC(=O)Cc1c(C)nc2nc(-c3ccco3)[nH]n2c1=O | 110 | 93% (inactive) | 110% (inactive) | 93.6% (inactive) | 98.7% (inactive) | 8.05% (inactive) | 90.6 | 98.7 | -2.76% (inactive) | -3.65% (inactive) |
| CC(C)C(OC(=O)c1ccco1)C(=O)NCc1ccccc1 (stereo not given) | 91.5 | 97% (inactive) | 91.5% (inactive) | 92.5% (inactive) | 99.1% (inactive) | 8.63% (inactive) | 90.4 | 99.1 | 0% (inactive) | -4.6% (inactive) |
| Cc1ccc(CCNC(=O)C2CCN(S(=O)(=O)c3ccc4c(c3)CCC(=O)N4)CC2)cc1 | 98.5 | 100% (inactive) | 98.5% (inactive) | 44.2% (inactive) | 79.9% (inactive) | 10.6% (inactive) | 69.3 | 79.9 | -0.67% (inactive) | -6.07% (inactive) |
| O=C(O)CCCc1nc(-c2ccccc2)no1 | 91.5 | 87.5% (inactive) | 91.5% (inactive) | 96% (inactive) | 97% (inactive) | -0.87% (inactive) | 97.8 | 97 | -4.53% (inactive) | 0.95% (inactive) |
| Cc1ccc(CCNC(=O)Cn2cccc2)cc1 | 112 | 98% (inactive) | 112% (inactive) | 110% (inactive) | 99.5% (inactive) | 5.51% (inactive) | 94 | 99.5 | -4.73% (inactive) | 0.67% (inactive) |
| O=C(CN(Cc1ccco1)C(=O)CNS(=O)(=O)c1ccc(Cl)cc1)NCc1ccc(F)cc1 | 118 | 106% (inactive) | 118% (inactive) | 83.4% (inactive) | 81.4% (inactive) | -5.12% (inactive) | 86.5 | 81.4 | -0.53% (inactive) | 1.77% (inactive) |
| C=CCN1C(=O)C2(C(C#N)=C(N)Oc3n[nH]c(CCC)c32)c2ccccc21 (stereo not given) | 108 | 103% (inactive) | 108% (inactive) | 100% (inactive) | 87.8% (inactive) | 2.95% (inactive) | 84.8 | 87.8 | -4.55% (inactive) | 0% (inactive) |
| COCCN(CCOC)S(=O)(=O)c1ccc(C(=O)Nc2nnc(C3CC3)o2)cc1 | 75 | 86% (inactive) | 75% (inactive) | 80.5% (inactive) | 82.7% (inactive) | -1.53% (inactive) | 84.2 | 82.7 | -3.65% (inactive) | 1.48% (inactive) |
| Nc1ncnc2nc(SCCN3CCCCC3)[nH]c12 | 119 | 88% (inactive) | 119% (inactive) | 102% (inactive) | 100% (inactive) | 3.13% (inactive) | 97.3 | 100 | 3.29% (inactive) | -5.32% (inactive) |
| O=C(Cn1ccc2ccccc2c1=O)NCCC(=O)NC1CCN(Cc2ccccc2)CC1 | 58 | 106% (inactive) | 58% (inactive) | 107% (inactive) | 100% (inactive) | 17.5% (inactive) | 82.8 | 100 | 3.29% (inactive) | -4.91% (inactive) |
| CCSCCC(NC1=CC(=O)CC(C)(C)C1)C(=O)O (stereo not given) | 92 | 89% (inactive) | 92% (inactive) | 116% (inactive) | 101% (inactive) | 5.77% (inactive) | 94.8 | 101 | 1.58% (inactive) | -3.45% (inactive) |
| CC(=O)c1c(C)nc(C)nc1NC(=O)Cc1ccccc1 | 106 | 102% (inactive) | 106% (inactive) | 93.9% (inactive) | 93.9% (inactive) | -6.36% (inactive) | 100 | 93.9 | -5% (inactive) | -3.55% (inactive) |
| COc1ccc(NC(=O)C(C)NS(=O)(=O)c2ccc(NC(C)=O)cc2)cc1Cl (stereo not given) | 124 | 97% (inactive) | 124% (inactive) | 103% (inactive) | 95% (inactive) | 7.65% (inactive) | 87.4 | 95 | -6% (inactive) | -1.75% (inactive) |
| N#Cc1cn(CC(=O)N2CCCC2)c2ccccc12 | 118 | 85% (inactive) | 118% (inactive) | 100% (inactive) | 93.6% (inactive) | 8.44% (inactive) | 85.2 | 93.6 | -3.29% (inactive) | 1.15% (inactive) |
| COc1ccc(N2CCN(C(=O)C(OC(C)=O)c3ccccc3)CC2)cc1 (stereo not given) | 96.5 | 99% (inactive) | 96.5% (inactive) | 89.4% (inactive) | 97% (inactive) | 2.1% (inactive) | 94.9 | 97 | -0.53% (inactive) | -2.38% (inactive) |
| CCSc1nnc(NC(=O)CCNS(=O)(=O)c2cc(Br)cnc2N)s1 | 79.5 | 107% (inactive) | 79.5% (inactive) | 76.8% (inactive) | 107% (inactive) | 1.07% (inactive) | 106 | 107 | -1.04% (inactive) | -0.82% (inactive) |
| CCOC(=O)COc1ccc(C2NC(C(=O)O)CS2)cc1 (stereo not given) | 94.5 | 102% (inactive) | 94.5% (inactive) | 83.4% (inactive) | 102% (inactive) | 5.91% (inactive) | 96.3 | 102 | -3.03% (inactive) | -7.5% (inactive) |
| CCN(CC)S(=O)(=O)c1ccc2c(c1)nc(SCC(=O)NC1CC1)n2-c1ccccc1OC | 92.5 | 86.5% (inactive) | 92.5% (inactive) | 67.8% (inactive) | 91.3% (inactive) | 14.2% (inactive) | 77.1 | 91.3 | -5.81% (inactive) | 3.65% (inactive) |
| Cc1ccc(Cc2c(C)nc3c(C(=O)O)cnn3c2C)cc1 | 93.5 | 114% (inactive) | 93.5% (inactive) | 85.5% (inactive) | 91.9% (inactive) | -10.4% (inactive) | 102 | 91.9 | -4.34% (inactive) | -5.17% (inactive) |
| CCC(C)NC(=O)CC1Oc2ccc(C)cc2NC1=O (stereo not given) | 105 | 99% (inactive) | 105% (inactive) | 90.3% (inactive) | 91.7% (inactive) | -2.57% (inactive) | 94.2 | 91.7 | 0.13% (inactive) | -3.28% (inactive) |
| CCCn1c(=O)c2ccccc2n2c(SCc3cc(=O)n4ccsc4n3)nnc12 | 79.5 | 90.5% (inactive) | 79.5% (inactive) | 104% (inactive) | 82.1% (inactive) | 14.6% (inactive) | 67.6 | 82.1 | -1.18% (inactive) | -12.1% (inactive) |
